This note sets out measurements from article PMC5155582 (ChemMedChem, 2016).

Each structure is given as a SMILES string.

The first data set concerns the target T1, CYP2B6 (Homo sapiens, UniProt P20813).
T1 sequence (P20813 1-491): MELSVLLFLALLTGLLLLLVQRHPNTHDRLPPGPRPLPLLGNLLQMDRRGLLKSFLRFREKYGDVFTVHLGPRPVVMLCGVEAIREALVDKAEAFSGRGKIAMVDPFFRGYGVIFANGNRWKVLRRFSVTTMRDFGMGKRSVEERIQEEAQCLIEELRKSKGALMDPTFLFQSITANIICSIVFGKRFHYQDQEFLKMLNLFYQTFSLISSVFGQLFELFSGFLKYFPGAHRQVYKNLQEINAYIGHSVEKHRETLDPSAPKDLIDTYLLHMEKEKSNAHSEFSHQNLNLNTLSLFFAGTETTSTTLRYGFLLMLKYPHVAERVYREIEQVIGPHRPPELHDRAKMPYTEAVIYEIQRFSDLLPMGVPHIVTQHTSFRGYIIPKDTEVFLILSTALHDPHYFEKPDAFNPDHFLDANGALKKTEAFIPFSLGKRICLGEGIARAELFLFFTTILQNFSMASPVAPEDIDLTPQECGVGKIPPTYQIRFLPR
Description: Product formation kinetic analysis. Format: in vitro ADME. The note with it: cDNA-expressed CYP2B6. In a few lines:
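cDNA-expressed CYP2B6 (5–20 nM) in 100 mM potassium phosphate pH 7.4 at 37 °C. Eight substrate concentrations, 0.5–100 μM (0.5–30 μM for one poorly soluble analogue); parent drug run the same way. NADPH regenerating system, 5–20 min, with linearity in enzyme and time set by pilot runs. Ice-cold acetonitrile stop. Product measured by SRM uHPLC-MS/MS or UV, without authentic standards. KM from a substrate-inhibition fit; fold change is analogue KM divided by the parent's 8-hydroxylation KM.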
In general, Km refers to the concentration of substrate that gives half-maximal velocity. On to `CC1Nc2ccc(Cl)cc2C(C#CC2CC2)(C(F)(F)F)O1` (stereo not drawn) [analogue 1, 6-Chloro-4-(2-cyclopropylethynyl)-1,4-dihydro-2-methyl-4-(trifluoromethyl)-2H-3,1-benzoxazine], for which the Michaelis constant (Km) was about 1 µM.
Still for that read-out and setting: for `O=C1Nc2ccc(Cl)cc2[C@@](C#CC2CC2)(C(F)(F)F)O1` [EFV, (4S)-6-Chloro-4-(2-cyclopropylethynyl)-1,4-dihydro-4-(trifluoromethyl)-2H-3,1-benzoxazin-2-one, reference compound] the value was 3.6 ± 1.7 µM; for `O=C1CC(C#CC2CC2)(C(F)(F)F)c2cc(Cl)ccc2N1` (stereo not drawn) [analogue 4, 6-Chloro-4-(cyclopropylethynyl)-3,4-dihydro-4-(trifluoromethyl)-2(1H)-quinolinone], 14 ± 6.4 µM.

The target of a further data set is T2, rat CYP2B1 (Rattus norvegicus, UniProt P00176).
T2 sequence (P00176 1-491): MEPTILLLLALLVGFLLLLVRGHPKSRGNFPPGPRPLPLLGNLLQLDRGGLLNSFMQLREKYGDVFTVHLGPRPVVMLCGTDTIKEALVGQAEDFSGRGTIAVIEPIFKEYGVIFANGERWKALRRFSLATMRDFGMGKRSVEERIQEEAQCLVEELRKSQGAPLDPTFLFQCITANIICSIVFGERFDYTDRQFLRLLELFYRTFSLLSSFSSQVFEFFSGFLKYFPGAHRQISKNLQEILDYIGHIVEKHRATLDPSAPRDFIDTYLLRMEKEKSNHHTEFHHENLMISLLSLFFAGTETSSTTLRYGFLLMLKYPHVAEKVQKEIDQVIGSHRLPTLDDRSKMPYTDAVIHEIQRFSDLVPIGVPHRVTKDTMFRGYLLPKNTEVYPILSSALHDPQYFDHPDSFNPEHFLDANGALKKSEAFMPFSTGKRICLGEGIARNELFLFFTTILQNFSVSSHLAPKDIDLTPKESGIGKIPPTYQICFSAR
Description: Comparison of metabolite formation by cDNA-expressed CYP2B1 and CYP2B6. The format is in vitro ADME. To be noted: 10 nM cDNA-expressed CYP2B1, 10 μM substrate, 30 min. A digest of the protocol:
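cDNA-expressed rat CYP2B1 or human CYP2B6 systems, both with cytochrome b5 (CYP:reductase:b5 molar ratio 1:1:2 for 2B1, 1:10:2 for 2B6), 10 nM, run side by side with 10 μM substrate in 100 mM potassium phosphate pH 7.4. 5 min preincubation at 37 °C, then NADPH regenerating system for 30 min at 37 °C. Acetonitrile stop, then uHPLC-MS or uHPLC-UV (220 nm). CYP2B1 peak height normalised to mean CYP2B6 peak height (100%). Three independent experiments, mean ± SEM.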
Turning to `CCCC#CC1(C(F)(F)F)OC(=O)Nc2ccc(Cl)cc21` (racemic) [pentynyl analogue, rac 6-Chloro-1,4-dihydro-4-(1-pentynyl)-4-(trifluoromethyl)-2H-3,1-benzoxazin-2-one], the “Metabolite formation by CYP2B1 (in words)” value is “M4 and M5 formation”.
Take `O=C1Nc2ccc(Cl)cc2[C@@](/C=C/C2CC2)(C(F)(F)F)O1` [E-dihydroefavirenz, (E)-Dihydroefavirenz]: the “Metabolite formation by CYP2B1 (in words)” value is “M2 formation”.
On the same count and under the same terms, the value for `Nc1ccc(Cl)cc1[C@@](O)(C#CC1CC1)C(F)(F)F` [(S)-5-Chloro-α-(cyclopropylethynyl)-2-amino-α-(trifluoromethyl)benzenemethanol] was “displayed activity”; that for `COc1ccc(C(=O)Nc2ccc(Cl)cc2C(O)(C#CC2CC2)C(F)(F)F)cc1` (racemic) [methoxybenzamide analogue, rac N-[4-Chloro-2-[3-cyclopropyl-1-hydroxy-1-(trifluoromethyl)-2-propynyl]phenyl]-4-methoxybenzamide] was “did not form metabolites”; that for `Nc1ccc(Cl)cc1[C@](O)(C#CC1CC1)C(F)(F)F` [(R)-5-Chloro-α-(cyclopropylethynyl)-2-amino-α-(trifluoromethyl)benzenemethanol] was “displayed activity”.

Still in this data set, the particulars now being: 10 nM enzyme, 10 μM substrate, 30 min; CYP2B6 peak height set at 100%.
Take `O=C1Nc2c(O)cc(Cl)cc2[C@@](C#CC2CC2)(C(F)(F)F)O1` [8-OH EFV, 8-hydroxyefavirenz]: the “Metabolite formed by CYP2B1 as percent of metabolite formed by CYP2B6” value is on record as about 48%.
